Measurements from different studies.
Target: Serine/threonine-protein kinase Chk1 (CHEK1, Homo sapiens, UniProt O14757)
Sequence (O14757 1-476, as in one of the studies): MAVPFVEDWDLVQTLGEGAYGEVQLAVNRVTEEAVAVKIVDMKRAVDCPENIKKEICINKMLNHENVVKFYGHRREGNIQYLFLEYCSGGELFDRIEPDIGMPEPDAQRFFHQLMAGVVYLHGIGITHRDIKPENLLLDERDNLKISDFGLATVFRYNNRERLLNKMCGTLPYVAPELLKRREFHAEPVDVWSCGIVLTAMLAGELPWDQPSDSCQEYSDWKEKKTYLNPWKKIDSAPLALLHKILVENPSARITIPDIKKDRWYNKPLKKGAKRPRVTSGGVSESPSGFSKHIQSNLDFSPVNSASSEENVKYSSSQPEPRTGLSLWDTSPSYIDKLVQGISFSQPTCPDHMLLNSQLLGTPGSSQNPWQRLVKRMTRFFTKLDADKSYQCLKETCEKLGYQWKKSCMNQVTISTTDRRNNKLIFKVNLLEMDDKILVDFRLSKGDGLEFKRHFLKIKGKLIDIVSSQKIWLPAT

Compound | observed | action | technique | tested at | quantity | value
COc1ccc2oc(-c3ccc4nc(N)oc4c3)c/c(=N\c3ccccc3NC(=O)CCN)c2c1 | binding | – | – | 1 µM | remaining binding | 87%
C#Cc1cnc(Nc2ccnc(CO)c2)nc1Nc1ccccc1S(C)(=O)=NC#N (stereo not drawn) | cell-free assay | – | – | 1 µM | remaining signal | 38%
CCCCC(=O)Nc1ccc(-c2ccc3ncn(CCC)c(=O)c3c2)cn1 | binding | – | competition with immobilised ligand | 0.5 µM | remaining binding | 86%
C=CC(=O)N1CCC[C@@H](n2nc(-c3ccc(Oc4ccccc4)cc3)c3c(N)ncnc32)C1 | enzyme activity | inhibitor | – | 1 µM | inhibition | 10%
COc1ccc2[nH]c3c4[nH]c5ccc(OC)cc5c4c4c(c3c2c1)C(=O)NC4=O | binding | – | – | 1 µM | remaining binding | 12%
N#Cc1ccc(NC(=O)Nc2ccccc2)cc1 | cell-free assay | – | competition with immobilised ligand | 25 µM | remaining binding | 91%
CC#CC(=O)N1CCC[C@H]1c1nc(-c2ccc(C(=O)Nc3ccccn3)cc2)c2c(N)nccn12 | enzyme activity | inhibitor | – | 1 µM | inhibition | 20%
C1=C/COCc2cc(ccc2OCCN2CCCC2)Nc2nccc(n2)-c2cccc(c2)COC/1 | cell-free assay | – | – | 0.1 µM | remaining signal | 100%
C[C@H]1CC[C@H](n2c3cnccc3c3cnc(Nc4ccc5c(n4)CCN(C(=O)CO)C5)nc32)CC1 | cell-free assay | – | – | 1 µM | remaining signal | 93%
